Sampled rows, rich in hits. Any-hit rate of the full collection: about 3.7%.
TAAR1 antagonist – human TAAR1 antagonism; Q96RJ0; CHO RD-HGA16 TAAR1, Fluo-8 calcium fluorescence, antagonist; inhibition, % at 3 µM; 360,000 tested, 1.5% active; AID 624466;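 active = inhibition above a per-plate cutoff, the mean inhibition of test compounds on that plate plus 3 SD, cut at about 49% in these data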;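 note: 0% = DMSO plus EC80 beta-PEA response and 100% = DMSO alone without agonist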
Target sequence (Q96RJ0 whole entry, looked up): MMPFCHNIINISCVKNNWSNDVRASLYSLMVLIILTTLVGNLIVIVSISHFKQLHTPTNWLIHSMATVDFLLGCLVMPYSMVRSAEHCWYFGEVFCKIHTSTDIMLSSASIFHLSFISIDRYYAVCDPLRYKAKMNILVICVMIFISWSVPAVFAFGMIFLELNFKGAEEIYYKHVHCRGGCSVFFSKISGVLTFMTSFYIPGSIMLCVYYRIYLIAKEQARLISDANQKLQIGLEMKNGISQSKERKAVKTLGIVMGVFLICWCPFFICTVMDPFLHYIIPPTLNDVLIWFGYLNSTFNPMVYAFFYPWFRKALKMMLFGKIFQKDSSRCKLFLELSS
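System: RD-HGA16 CHO cells with stable hTAAR1 and Gα16 | Probe or stimulus: EC80 β-phenethylamine stimulus | Dosing: 3 µM, single point | Times: Dye loading 75 min at 37 °C, then 30 min room temperature | Measured by: Fluo-8 calcium-sensitive fluorescence | Read-out basis: % inhibition of agonist calcium response | Replicates: n of 1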
core dimer inh – HCV core protein dimerization inhibition; TR-FRET GST/Flag-core106 dimerization, 1536-well; inhibition, % at 5 µM; 300,000 tested, 0.33% active;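 active = inhibition above the mean of all tested compounds plus 3 SD, set per screening campaign, cut at about 45% in these data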
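Assay system – GST-tagged and Flag-tagged HCV core protein residues 1-106 · Quantity – core106 proteins, GST 13.5 nM and Flag 17 nM · Benchmarks – unlabelled core106 and no-GST-core106 wells · Read-out basis – percent inhibition of core106 dimerization signal · Detection – time-resolved FRET, ex 340 nm, em 617 and 671 nm · Schedule – 4 h at 22.5 °C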
rCAG binder – r(CAG) repeat RNA binding | TO-PRO-1 dye displacement fluorescence | inhibition, % at 3 µM | AID 651821 | 370,000 tested, 1.3% active;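 active = inhibition above the plate cutoff, the mean of all test compounds on that plate plus 3 SD, cut at about 35% in these data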;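 note: 0% = DMSO alone and 100% = 100 µM mitoxantrone as full dye displacement; higher means more dye released from RNA so lower well fluorescence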
NS3 helicase inh – HCV NS3 helicase inhibition. NS3 helicase DNA unwinding, Cy5 molecular beacon fluorescence. AID 1800. inhibition, % at 10.9 µM. 290,000 tested, 0.56% active;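 active = inhibition above the mean of all tested compounds plus 3 SD, set per campaign, cut at about 35% in these data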;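 note: 0% = DMSO wells and 100% = thioflavine S control wells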
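Control set: DMSO versus 110 µM thioflavine S; Material: NS3 helicase fragment of HCV; Measured by: Cy5 fluorescence at 0 and 60 min, beacon hairpin quenching; Read-out basis: percent inhibition from t60/t0 fluorescence ratio; Times: reaction time 60 min, 25 °C; Repeats: single replicate; Compound dosing: single dose, 10.9 µM nominal final, DMSO 0.8% final.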
TAAR1 agonist – human TAAR1 agonism; CHO RD-HGA16 TAAR1, Fluo-8 calcium fluorescence; vehicle wells 0%, saturating PEA agonist 100%; activation, % at 3 µM; 360,000 tested, 0.99% active;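 active = activation above the mean activation of all test compounds in the run plus 3 SD, cut at about 38% in these data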
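Assay system: CHO-derived RD-HGA16 cells with stable Gα16 and human TAAR1; timing: 17-24 h seeding, 75 min 37 °C dye, 30 min RT; read-out: % activation from peak over basal fluorescence ratio, DMSO-to-PEA scaled; measured by: kinetic Fluo-8 calcium fluorescence; benchmarks: low control DMSO, high control PEA (EC100); doses: 3 µM single concentration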
nonsel antag count – nonselective antagonist in TAAR1 antagonist counter-screen; shares compounds with TAAR1 antagonist; counterscreen cell line, calcium fluorescence, antagonist mode; inhibition, % at 3 µM; 2,400 tested, 77% active; AID 651780; in the data active = inhibition above about 22%;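 note: CHO-Ga16 host cells stimulated with ATP at an EC80 level; 0% = agonist EC80 plus vehicle and 100% = vehicle without agonist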
TAAR1 antag conf – confirmation of human TAAR1 antagonists | shares compounds with TAAR1 antagonist | TAAR1-expressing cells, fluorescence antagonist read-out | inhibition, % at 3 µM | 2,400 tested, 40% active | AID 651785; in the data active = inhibition above about 49%;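 note: CHO-Ga16 host cells challenged with agonist PEA near its EC80; 0% = agonist at EC80 plus vehicle and 100% = vehicle with no agonist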
Ga16 nonsel ag – nonselective Ga16 agonism, counter-screen. activation, % at 3 µM. AID 651953. 2,400 tested, 18% active. shares compounds with TAAR1 antagonist. Ga16-expressing cells, calcium fluorescence, agonist counterscreen; in the data active = activation above about 12%;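 note: 0% = vehicle wells and 100% = saturating stimulus response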
TAAR1 ag count – activates human TAAR1 in antagonist counter-screen; activation, % at 3 µM; 2,400 tested, 2% active; hTAAR1 cell line, fluorescence activation, agonist mode; shares compounds with TAAR1 antagonist; AID 651955; in the data active = activation above about 37%;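 note: CHO cells stably expressing TAAR1 with calcium dye readout; 0% = DMSO vehicle and 100% = full agonist response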
Active calls of the source: *; nt = no result given.

SMILES | TAAR1 antagonist | core dimer inh | rCAG binder | NS3 helicase inh | TAAR1 agonist | nonsel antag count | TAAR1 antag conf | Ga16 nonsel ag | TAAR1 ag count
COc1ccc(-c2[nH]c(-c3ccc(C)cc3)nc2SCC(=O)Nc2nccs2)cc1 | 18 | -11 | 18 | 6 | 4 | nt | nt | nt | nt
CN(c1ccc(C(=O)Nc2cccc(O)c2)cc1)S(=O)(=O)c1ccccc1 | 10 | 5 | 2 | -4 | 12 | nt | nt | nt | nt
Cc1ccc(C)c(N2CCN(C(=O)c3ccc(CS(=O)(=O)c4ccccc4C)o3)CC2)c1 | 64* | 3 | -4 | -9 | 16 | 37* | 51* | 7 | 6
NC(=O)[C@@H]1CCCN1C(=O)[C@H](CCc1ccccc1)NC(=O)[C@H]1O[C@@H](n2cnc3c(N)ncnc32)[C@H](O)[C@@H]1O | -1 | nt | -1 | nt | 2 | nt | nt | nt | nt
CCOc1cc(C(=S)N2CCOCC2)ccc1OC(=O)c1cccc(C)c1 | 66* | 9 | -1 | -10 | 9 | 31* | 48 | 5 | 1
Cc1ccc(-c2cc(C(=O)N(C)CC(=O)Nc3ccccc3Br)c3ccccc3n2)o1 | 66* | 12 | 5 | nt | 14 | 34* | 50* | 12* | 13
COc1ccc(-c2cc(NC(C)=O)c3ncc(-c4ccccc4)n3c2)c(OC)c1 | 68* | nt | 8 | nt | 3 | 26* | 32 | 8 | 5
COc1ccc(OC)c(-c2cc(C(=O)N3CCN(c4ncccn4)CC3)c3ccccc3n2)c1 | 78* | 10 | 3 | -11 | 11 | 28* | 47 | 7 | 20
Cc1cccc(COC[C@H](CC(C)C)N2CCN(C(=O)c3ccc(C(C)(C)C)cc3)CCC2=O)c1 | 63* | nt | 3 | nt | 3 | 30* | 52* | 4 | 10
CCCCCCCCN1C(=O)[C@@H](CC(=O)NCC2CCCCC2)C[C@@]2(C(=O)OC)C1=C[C@H](C(C)C)O[C@@H]2C1CC1 | nt | nt | 17 | nt | nt | nt | nt | nt | nt
CN(CC(=O)Nc1cccc(F)c1)C(=O)c1cn(-c2ccccc2)nc1-c1cccs1 | 65* | 6 | 11 | -28 | 8 | 32* | 40 | 7 | 6
CC(OC(=O)c1ccc(NS(=O)(=O)c2ccc3[nH]c(=O)[nH]c3c2)cc1)C(N)=O (configuration not stated) | -6 | -4 | 3 | 4 | 1 | nt | nt | nt | nt
CCOC(=O)c1oc2ccc(S(=O)(=O)n3nc(-c4ccccc4)cc3N)cc2c1C | -11 | 12 | 4 | 24 | -1 | nt | nt | nt | nt
Cc1ccc(CSc2nnc(-c3cc(-c4ccc(F)cc4)n[nH]3)n2N)cc1 | nt | nt | 5 | nt | nt | nt | nt | nt | nt
OC[C@@H]1CN(Cc2ccc(F)cc2)C[C@H](n2cnc3c(N4CCN(c5ccccc5)CC4)ncnc32)O1 | 64* | nt | 5 | nt | 10 | 36* | 55* | 18* | 20
Cc1ccc(C)c(NC(=O)C(Sc2nc3ccccc3c(=O)n2CC(C)C)c2ccccc2)c1 (configuration not stated) | 56* | 20 | 2 | -5 | 7 | 28* | 50* | 3 | 1
COc1ccc(NC(=O)c2cccc(N3C(=O)C4C5C=CC(C6CC56)C4C3=O)c2)cc1 (configuration not stated) | 63* | 5 | -4 | -12 | 12 | 35* | 54* | 13* | 10
COC(=O)C1(C)CCCC2(C)C3CCC(C(C)C)C(CO)C3C(CO)CC12 (configuration not stated) | 82* | nt | 0 | nt | 25 | 32* | 55* | 14* | 20
CCC(C)Sc1cccc(-c2nc3ccccn3c2NCc2ccccc2)c1 (configuration not stated) | 84* | nt | 4 | nt | 13 | 42* | 70* | 11 | 14
N=c1sccn1CC(=O)N1N=C(c2ccc(Cl)cc2)CC1c1ccco1 (configuration not stated) | 53* | -3 | 7 | -18 | 11 | 4 | 21 | 13* | 12
Fc1cccc(NC(=S)NNc2c3ccccc3nc3ccccc23)c1 | 53* | nt | 22 | 1 | 0 | 40* | 48 | 3 | 1
C#CCOc1ccccc1/C=N/NC(=O)c1ccccc1OCc1ccccc1 | 56* | 22 | -5 | 1 | 0 | 16 | 36 | 3 | 4
Cc1cc(C)cc(N=Cc2c(O)c3ccccc3oc2=O)c1 | -8 | 4 | 2 | 12 | 6 | nt | nt | nt | nt
CN(CCCOC(=O)c1cccs1)C1CN(Cc2cn(Cc3ccccc3Cl)nn2)S(=O)(=O)C1 (configuration not stated) | nt | nt | 3 | nt | nt | nt | nt | nt | nt
CCOc1ccc(/C=C2\SC(=O)N(CCNC(=O)C3COc4ccccc4O3)C2=O)cc1OC (configuration not stated) | 78* | 7 | 9 | -4 | 9 | 35* | 47 | 9 | 4
COC(=O)CN(c1ccc(OC)cc1)S(=O)(=O)c1ccc(OC)c(OC)c1 | -4 | 0 | -4 | 7 | 5 | nt | nt | nt | nt
COc1ccc(S[C@]2(C(=O)N3CCN(c4ncccn4)CC3)CC(=O)N(c3ccsc3)[C@@H]2c2ccc(OC)cc2)cc1 | nt | nt | 13 | nt | nt | nt | nt | nt | nt

Assay outcomes as filed in PubChem BioAssay.
